Source: PubChem
FLuc inh counter: Photinus pyralis luciferase inhibition counter-screen; P08659; ATPLite firefly luciferase biochemical luminescence, 10 min; inhibition, % at 10 µM; 1.5% of 200,000 active;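 active means inhibition above about 50% when tested at 10 µM, limit read from the data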
Target sequence (P08659 whole entry, looked up): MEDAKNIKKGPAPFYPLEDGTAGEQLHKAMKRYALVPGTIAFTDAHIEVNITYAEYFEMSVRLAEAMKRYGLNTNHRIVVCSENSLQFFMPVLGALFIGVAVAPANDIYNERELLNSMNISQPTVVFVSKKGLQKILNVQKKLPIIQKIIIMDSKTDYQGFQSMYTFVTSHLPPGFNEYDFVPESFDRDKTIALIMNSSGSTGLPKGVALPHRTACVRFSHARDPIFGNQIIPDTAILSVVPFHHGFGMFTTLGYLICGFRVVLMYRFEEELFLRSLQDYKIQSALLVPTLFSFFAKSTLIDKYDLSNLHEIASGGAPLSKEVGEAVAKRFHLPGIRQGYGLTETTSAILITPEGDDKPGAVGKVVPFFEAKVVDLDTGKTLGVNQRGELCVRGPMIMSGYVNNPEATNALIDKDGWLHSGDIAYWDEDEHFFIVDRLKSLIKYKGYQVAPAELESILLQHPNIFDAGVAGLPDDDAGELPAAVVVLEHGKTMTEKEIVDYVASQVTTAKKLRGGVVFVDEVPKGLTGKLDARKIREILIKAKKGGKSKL
PPC-1+TRAIL kill: compounds killing PPC-1 cancer cells with TRAIL present (potentiator screen, no TRAIL-free arm) | cell killing (% activity), % at 4 µM or 5 µM | PPC-1 cells + TRAIL, ATPLite viability luminescence | 0.41% of 220,000 active;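 active means cell killing above 50% in the first pass at 4 µM, then a duplicate retest at 5 µM averaging 50% or more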
NF-kB expr up: compounds increasing NF-kB expression in human neuronal cells | NF-kB reporter expression; active compounds read high | fold change at 12.5 µM | 1.6% of 190,000 active; in the data active means fold change above about 3.3
APP 5'UTR act: activates APP 5'UTR luciferase reporter. SH-SY5Y APP 5'UTR luciferase reporter, luminescence; zero percent = DMSO vehicle wells. activation, % at 2 µM. 1% of 190,000 active. AID 1276;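 active means activation above a set limit, based on mean plus 3 SD of controls, cut at about 140% in these data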
C8 TRAIL sens: sensitizes caspase-8 expressing cells to TRAIL. NB7+C8 cells + TRAIL, ATPlite viability luminescence. inhibition (viability loss, TRAIL sensitization), % at 10 µM. 1% of 360,000 active;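 active means compounds causing at least 50% loss of cell viability in the single-dose screen, relative to plate controls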
FLuc stim CS: firefly luciferase counter-screen for stimulation assays. ATPlite luciferase biochemical, luminescence, 10 min; 0 = ATP-free wells, 1 = DMSO control. activation factor at 10 µM. 200,000 tested, under 10 active. AID 1027;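 active means luciferase activation factor, scaled between plate controls, of at least 2 with compound at 10 µM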
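Assay system – cell-free luciferase reagent · Medium – PBS-based ATP solution · Dosing – test compounds dosed from 2 mM stocks in 100% DMSO · Timing – 10 min, room temperature · Technique – light output (luminescence) · Measure – luminescence gain marking luciferase activators · Controls – No-ATP low control, compound-free enzyme-plus-ATP high control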
PPC-1 tox: kills PPC-1 cells; 50% of 1,200 active; cytotoxicity, % at 5 µM; PPC-1 viability, ATPlite luminescence, overnight; AID 1447; shares compounds with PPC-1+TRAIL kill;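 active means reconfirmed compounds whose average cytotoxicity reaches 50% or more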
Numbers stand for hits; n = inactive; x = no result shown. In the library only some 2.2% were active in any assay of this set; here they are far more common.

SMILES	FLuc inh counter	PPC-1+TRAIL kill	NF-kB expr up	APP 5'UTR act	C8 TRAIL sens	FLuc stim CS	PPC-1 tox
CN(C)CCCN(C(=O)c1ccc(S(=O)(=O)N2CCc3ccccc32)cc1)c1nc2ccc(F)cc2s1	x	x	x	x	n	x	x
Cc1ccc2nc(-c3ccc(NC(=O)Cc4cccs4)cc3)[nH]c2c1	n	n	n	n	n	n	x
COc1ccc(C(=O)Nc2ccc3c(c2)OCCO3)cc1	90.1	75.2	6.04	155.6	72.2	n	72.9
COc1cccc(/C=N/Nc2nccnc2Cl)c1O	84	n	6.2	n	72	n	n
COc1ccc(Cl)cc1-c1nc(SCC(=O)N(C)CCC#N)n[nH]1	n	n	n	n	n	n	n
O=C1c2cccc3c([N+](=O)[O-])ccc(c23)C(=O)N1CCc1ccccn1	x	n	x	x	n	x	n
O=C(/C=C/c1ccccc1)Nc1cccc(C(=O)O)c1	91.5	63.9	5.06	n	81.1	n	60.7
O=C(NC1CC1)c1cccc(Nc2ccc(-c3ccc4c(c3)OCCO4)nn2)c1	83	69	n	n	72	n	66
CCN(CC)C(=O)CN(c1ccc(F)c(Cl)c1)S(C)(=O)=O	n	n	n	n	n	n	n
O=C(Nc1ccc(F)cc1)c1nn(-c2ccccc2)c(=O)cc1Cl	n	n	n	n	n	n	n
O=C1N=C(N2CCOCC2)S/C1=C1\C(=O)N(Cc2ccccc2)c2ccc(Br)cc21	n	n	x	x	x	n	x
CCCCCc1ccc(OCCCC[n+]2ccc(C)cc2)c(CCCCC)c1	n	n	n	n	n	n	n
COCCNc1ncnc2c1ncn2[C@H]1CN(Cc2ccccc2)C[C@@H](CO)O1	x	x	x	x	n	x	x
CC(=O)Oc1ccc(Cl)cc1/C=C/c1cc(OC(C)=O)c2ccccc2n1	n	n	n	n	x	n	x
Cc1ccc(C(=O)Nc2ccc(O)c(C(=O)O)c2)o1	n	n	n	n	n	n	n
CCc1nc2c(OCCC3CCCCC3)cccn2c1N(C)C(=O)c1ccc(OC)cc1	x	x	x	x	n	x	x
O=C(O)c1cc(/C=C/c2ccc(N3CCOCC3)cc2)nc2ccccc12	97.0	89.6	n	n	87.2	n	91.2
Oc1ccc(C[C@H]2CNC(=S)N2C[C@H]2CCCN2C[C@H](Cc2ccccc2)N2C[C@H](Cc3ccc(O)cc3)N(CCc3ccccc3)C2=S)cc1	x	x	x	x	n	x	x
Cc1ccc2[nH]c(-c3ccccc3)cc(=O)c2c1	86	69	6	n	53	n	68
CCc1nc2ccc(C(=O)Nc3ccc4c(c3)OCC(=O)N4)cn2c1N(C)C(=O)C1CCCCC1	x	x	x	x	n	x	x
Cc1csc(NC(=O)c2cn3ccccc3n2)n1	94	80	n	n	85	n	78
Nc1[nH]n(-c2ccccc2)c(=O)c1N=Nc1ccc2c(c1)OCCO2	76	n	n	167	55	n	n
COc1ccc(N/N=C/c2c(C(=O)O)ccc3ccccc23)cc1	x	n	x	x	n	x	n
COc1cccc(N2CCN(C(=O)c3ccc(CSc4nc5ccncc5[nH]4)cc3)CC2)c1	n	n	n	n	n	n	x
O=C(COc1ccc(CO)cc1Cl)Nc1ccc(F)cc1	72	n	7.7	x	54	n	n
SMILES	FLuc inh counter	PPC-1+TRAIL kill	NF-kB expr up	APP 5'UTR act	C8 TRAIL sens	FLuc stim CS	PPC-1 tox
COC(=O)[C@@]12C[C@@H](CC(=O)NCCCN3CCCC3=O)C(=O)N(Cc3ccc4c(c3)OCO4)C1=CCC(C)(C)C2	x	x	x	x	n	x	x
CCCOc1ccc(/C=c2\sc3nc(-c4ccco4)nn3c2=O)cc1OCC	n	n	n	n	n	n	x
CCc1ccc(-c2cc(C(=O)Nn3cnnc3)c3ccccc3n2)cc1	98	97	4.3	n	93	n	97
COc1ccc(/C=C/C(=O)NC(=S)NNC(=O)Cc2cccs2)cc1	n	n	n	n	n	n	n
Cn1c(-c2ccccc2)cnc1SCC(=O)NCc1ccco1	n	n	n	n	n	n	n
CC(NC(=O)c1csc2ccccc12)C1CCCO1 (stereo not given)	n	n	n	n	n	n	x
NC(=O)c1ccccc1N/C=C/C(=O)c1ccc(Cl)cc1	93.5	84.0	6.94	148.1	87.8	n	84.0
Cc1cc(NC(=O)CSc2ccc(-c3nc4cc(C)c(C)cc4[nH]3)cn2)no1	61.3	58.8	n	n	n	n	n
CCCCCCCCN1C(=O)[C@H](CC(=O)N2CCN(C(=O)c3ccco3)CC2)C[C@@]2(C(=O)OC)CCCCC=C12	x	x	x	x	n	x	x
O=C(C1CCCO1)N(c1cccc(Cl)c1)C1C=CS(=O)(=O)C1 (stereo not given)	n	n	n	n	n	n	n
O=C(Nc1ccc2c(c1)OCO2)N1CCN(Cc2ccco2)CC1	91.5	76.3	n	n	72.7	n	73.8
COC(=O)c1sccc1NC(=O)c1ccc2c(c1)OCO2	n	n	n	n	n	n	n
CC1CCN(S(=O)(=O)c2cc(C(=O)N3CCN(c4ccccc4)CC3)ccc2Br)CC1	x	x	x	x	n	x	x
CCCCNC(=O)CCC(=O)Nc1ccc2nc(N3CCC(C)CC3)cc(C)c2c1	n	n	n	n	n	n	n
CCCCn1nnnc1C1(C)CCC(=O)N1CCCN1CCOCC1 (stereo not given)	x	x	x	x	n	x	x
O=C(N/N=C/c1cccc(O)c1)c1csc2ccccc12	n	n	n	n	n	n	x
Cc1cc(O)cc(O)c1/C=N/NC(=O)c1ccc2c(c1)OCCO2	x	x	x	x	n	x	x
O=[N+]([O-])c1cc(/C=N/NC(=S)Nc2ccccc2Cl)ccc1Cl	n	n	n	n	n	n	n
O=C(Nc1ccncc1)c1ccc2c(c1)OCCO2	n	n	n	n	n	n	x
COc1cc(SC)ccc1C(=O)Nc1ncc(C)s1	93.4	72.7	n	n	80.4	n	76.0
Cc1ccc(C(=O)Nc2ncc(C)s2)o1	n	n	n	n	n	n	x
COc1ccccc1NC(=O)CSc1nnc(-c2ccc(C)cc2)o1	n	n	x	180.7	n	n	53.3
CCOC(=O)c1ccc(N2C(=O)[C@@H](c3ccccc3)[C@H]2c2ccccc2)cc1	x	x	x	x	n	x	x
O=C1c2cccc3cccc(c23)C(=O)N1OS(=O)(=O)c1ccc(Br)cc1	n	n	n	n	n	n	x
CCOc1ccc2nc(NC(=O)c3ccccn3)sc2c1	x	84.5	x	x	82.3	x	80.8
Cc1ccc2sc(-c3ccc(NC(=O)/C=C\C(=O)O)cc3)nc2c1	84	n	5.4	197	n	n	n
CCOC(=O)[C@]12CCC=C1N(CCC1=CCCCC1)C(=O)[C@H](CC(=O)N1CCCC1)C2	x	x	x	x	n	x	x
CCc1sc(C(=O)N2CCc3ccccc32)cc1C	63	n	8.3	189	56	n	n
O=C(c1ccco1)N1CCN(c2nc(C3CC3)nc3c2nnn3Cc2ccccc2Cl)CC1	n	n	n	n	n	n	n
COc1ccccc1-n1c(C)cc(/C=C2/C(=N)N3C(=NC2=O)SN=C3S(C)(=O)=O)c1C	87	n	n	n	58	n	55
